According to ChEMBL document CHEMBL1148516, “Design and evaluation of new antipsoriatic antedrug candidates having 16-en-22-oxa-vitamin D3 structures” (Bioorg Med Chem Lett, 2006):

system: Keratinocyte; test: Antiproliferative activity against human keratinocyte assessed as inhibition of [3H]TdR uptake; assay type: functional, cell-based; details: not given

| Structure (SMILES) | IC50 [nM] |
| --- | --- |
| C=C1/C(=C\C=C2/CCC[C@]3(C)C([C@H](C)OCC(=O)NC(C)(C)C)=CCC23)C[C@@H](O)C[C@@H]1O (some centres not stated) | 4.4 |
| C=C1/C(=C\C=C2/CCC[C@]3(C)C([C@H](C)OCC(=O)O)=CCC23)C[C@@H](O)C[C@@H]1O (some centres not stated) | > 1000 |
| C=C1/C(=C\C=C2/CCC[C@]3(C)C([C@H](C)OCC(=O)OC(C)(C)C)=CCC23)C[C@@H](O)C[C@@H]1O (some centres not stated) | 8.9 |
| C=C1/C(=C\C=C2/CCC[C@]3(C)C([C@H](C)OCCC(C)(C)O)=CCC23)CC(O)CC1O (single isomer, unassigned) | 50.4 |
| C=C1/C(=C\C=C2/CCC[C@]3(C)C([C@H](C)OCC(=O)NCC(F)(F)C(F)(F)F)=CCC23)C[C@@H](O)C[C@@H]1O (some centres not stated) | 1.9 |
| C=C1/C(=C\C=C2/CCC[C@]3(C)C([C@H](C)OCC(=O)OC(C)(CC)CC)=CCC23)C[C@@H](O)C[C@@H]1O (some centres not stated) | 0.8 |
| C=C1/C(=C\C=C2/CCC[C@]3(C)[C@@H]([C@H](C)OCCC(C)(C)O)CC[C@@H]23)C[C@@H](O)C[C@@H]1O [MAXACALCITOL] | 22.6 |
| C=C1/C(=C\C=C2/CCC[C@]3(C)C([C@H](C)O)=CCC23)C[C@@H](O)C[C@@H]1O (some centres not stated) | > 1000 |
| C=C1/C(=C\C=C2/CCC[C@@]3(C)C2CC[C@@H]3[C@H](C)OCC(=O)OC(C)(C)C)C[C@@H](O)C[C@@H]1O (some centres not stated) | 88.4 |
| C=C1/C(=C\C=C2/CCC[C@]3(C)C([C@H](C)OCC(=O)NCC(C)(C)C)=CCC23)C[C@@H](O)C[C@@H]1O (some centres not stated) | 17.4 |
| C=C1/C(=C\C=C2/CCC[C@@]3(C)C2CC[C@@H]3[C@H](C)CCC(=O)OC(C)(C)C)C[C@@H](O)C[C@@H]1O (some centres not stated) | 17 |

system: not listed separately; test: Clearance in rat at 10 ug/kg, iv; assay type: ADME, organism-based; details: in vivo, 0.01 mg/kg
Outline: (§1)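 Rats were dosed intravenously at 10 µg/kg or 1000 µg/kg. Total clearance (mL/h/kg) is the mean of 3–4 rats.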

| clearance [mL/min/kg] | Structure (SMILES) |
| --- | --- |
| 20.9 | C=C1/C(=C\C=C2/CCC[C@]3(C)[C@@H]([C@H](C)OCCC(C)(C)O)CC[C@@H]23)C[C@@H](O)C[C@@H]1O [MAXACALCITOL] |

system: not listed separately; test: Clearance in rat at 1000 ug/kg, iv; assay type: ADME, organism-based; details: in vivo, 1 mg/kg; outline: as §1

| clearance [mL/min/kg] | Structure (SMILES) |
| --- | --- |
| 131 | C=C1/C(=C\C=C2/CCC[C@]3(C)C([C@H](C)OCC(=O)NCC(F)(F)C(F)(F)F)=CCC23)C[C@@H](O)C[C@@H]1O (some centres not stated) |
| 94.8 | C=C1/C(=C\C=C2/CCC[C@]3(C)C([C@H](C)OCC(=O)OC(C)(CC)CC)=CCC23)C[C@@H](O)C[C@@H]1O (some centres not stated) |

species: Homo sapiens; test: Clearance in human liver S9 fraction; assay type: ADME; details: not given
Outline: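 Compound was incubated with human liver S9 in the presence of NADPH. The elimination rate was taken from the time course of compound concentration in the reaction mixture. Clearance is given as mL/min/mg S9 protein, mean of two experiments.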

| CL [µL/min/mg] | Structure (SMILES) |
| --- | --- |
| 278 | C=C1/C(=C\C=C2/CCC[C@]3(C)C([C@H](C)OCC(=O)NCC(F)(F)C(F)(F)F)=CCC23)C[C@@H](O)C[C@@H]1O (some centres not stated) |
| 1421 | C=C1/C(=C\C=C2/CCC[C@]3(C)C([C@H](C)OCC(=O)OC(C)(CC)CC)=CCC23)C[C@@H](O)C[C@@H]1O (some centres not stated) |
| 7 | C=C1/C(=C\C=C2/CCC[C@]3(C)[C@@H]([C@H](C)OCCC(C)(C)O)CC[C@@H]23)C[C@@H](O)C[C@@H]1O [MAXACALCITOL] |

target: T1, Vitamin D3 receptor (Gallus gallus) (UniProt O42392); test: Binding affinity to chick VDR; details: not given
T1 sequence (whole entry): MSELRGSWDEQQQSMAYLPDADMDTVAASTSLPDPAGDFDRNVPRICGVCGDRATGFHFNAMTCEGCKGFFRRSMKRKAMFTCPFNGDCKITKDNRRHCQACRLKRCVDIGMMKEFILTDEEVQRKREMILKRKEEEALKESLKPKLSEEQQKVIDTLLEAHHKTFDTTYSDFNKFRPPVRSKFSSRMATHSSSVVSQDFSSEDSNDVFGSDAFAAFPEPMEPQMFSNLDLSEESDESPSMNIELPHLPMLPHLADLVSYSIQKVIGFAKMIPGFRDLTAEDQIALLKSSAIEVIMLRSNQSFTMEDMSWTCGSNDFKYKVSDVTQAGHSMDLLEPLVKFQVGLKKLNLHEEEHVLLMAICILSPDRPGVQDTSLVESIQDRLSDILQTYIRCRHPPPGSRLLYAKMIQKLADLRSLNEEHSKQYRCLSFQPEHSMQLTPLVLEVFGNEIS
Outline: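 Receptor affinity is expressed as a percentage relative to calcitriol, set at 100%. Each value is the average of duplicate measurements.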

| Activity [%] | Structure (SMILES) |
| --- | --- |
| 22.2 | C=C1/C(=C\C=C2/CCC[C@]3(C)C([C@H](C)OCC(=O)NC(C)(C)C)=CCC23)C[C@@H](O)C[C@@H]1O (some centres not stated) |
| 0.04 | C=C1/C(=C\C=C2/CCC[C@]3(C)C([C@H](C)OCC(=O)O)=CCC23)C[C@@H](O)C[C@@H]1O (some centres not stated) |
| 40.1 | C=C1/C(=C\C=C2/CCC[C@]3(C)C([C@H](C)OCC(=O)OC(C)(C)C)=CCC23)C[C@@H](O)C[C@@H]1O (some centres not stated) |
| 34.4 | C=C1/C(=C\C=C2/CCC[C@]3(C)C([C@H](C)OCC(=O)NCC(F)(F)C(F)(F)F)=CCC23)C[C@@H](O)C[C@@H]1O (some centres not stated) |
| 45.1 | C=C1/C(=C\C=C2/CCC[C@]3(C)C([C@H](C)OCC(=O)OC(C)(CC)CC)=CCC23)C[C@@H](O)C[C@@H]1O (some centres not stated) |
| 0.32 | C=C1/C(=C\C=C2/CCC[C@]3(C)C([C@H](C)O)=CCC23)C[C@@H](O)C[C@@H]1O (some centres not stated) |
| 18 | C=C1/C(=C\C=C2/CCC[C@]3(C)C([C@H](C)OCC(=O)NCC(C)(C)C)=CCC23)C[C@@H](O)C[C@@H]1O (some centres not stated) |

The remaining lines, values behind:

| Structure (SMILES) | Activity [%] |
| --- | --- |
| C=C1/C(=C\C=C2/CCC[C@]3(C)[C@@H]([C@H](C)CCCC(C)(C)O)CC[C@@H]23)C[C@@H](O)C[C@@H]1O | 100 |
| C=C1/C(=C\C=C2/CCC[C@]3(C)[C@@H]([C@H](C)OCCC(C)(C)O)CC[C@@H]23)C[C@@H](O)C[C@@H]1O [MAXACALCITOL] | 20 |

system: Mus musculus; test: Calcemic activity in percutaneously dosed mouse relative to control; assay type: functional; details: not given
Outline: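 Mice received a single percutaneous dose of test compound or vehicle, n = 3. Blood ionized Ca (mmol/L) was measured. Activity (%) = (analog Ca − vehicle Ca)/vehicle Ca × 100.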

| Structure (SMILES) | Blood ionized calcium [mmol/L] |
| --- | --- |
| C=C1/C(=C\C=C2/CCC[C@]3(C)C([C@H](C)OCC(=O)NC(C)(C)C)=CCC23)C[C@@H](O)C[C@@H]1O (some centres not stated) | 2.16 |
| C=C1/C(=C\C=C2/CCC[C@]3(C)C([C@H](C)OCC(=O)O)=CCC23)C[C@@H](O)C[C@@H]1O (some centres not stated) | 1.38 |
| C=C1/C(=C\C=C2/CCC[C@]3(C)C([C@H](C)OCC(=O)OC(C)(C)C)=CCC23)C[C@@H](O)C[C@@H]1O (some centres not stated) | 1.65 |
| C=C1/C(=C\C=C2/CCC[C@]3(C)C([C@H](C)OCCC(C)(C)O)=CCC23)CC(O)CC1O (single isomer, unassigned) | 2.16 |
| C=C1/C(=C\C=C2/CCC[C@]3(C)C([C@H](C)OCC(=O)NCC(F)(F)C(F)(F)F)=CCC23)C[C@@H](O)C[C@@H]1O (some centres not stated) | 1.58 |
| C=C1/C(=C\C=C2/CCC[C@]3(C)C([C@H](C)OCC(=O)OC(C)(CC)CC)=CCC23)C[C@@H](O)C[C@@H]1O (some centres not stated) | 1.57 |
| C=C1/C(=C\C=C2/CCC[C@]3(C)[C@@H]([C@H](C)OCCC(C)(C)O)CC[C@@H]23)C[C@@H](O)C[C@@H]1O [MAXACALCITOL] | 2.6 |
| C=C1/C(=C\C=C2/CCC[C@]3(C)C([C@H](C)O)=CCC23)C[C@@H](O)C[C@@H]1O (some centres not stated) | 1.4 |
| C=C1/C(=C\C=C2/CCC[C@@]3(C)C2CC[C@@H]3[C@H](C)OCC(=O)OC(C)(C)C)C[C@@H](O)C[C@@H]1O (some centres not stated) | 1.49 |
| C=C1/C(=C\C=C2/CCC[C@]3(C)C([C@H](C)OCC(=O)NCC(C)(C)C)=CCC23)C[C@@H](O)C[C@@H]1O (some centres not stated) | 1.82 |
| C=C1/C(=C\C=C2/CCC[C@@]3(C)C2CC[C@@H]3[C@H](C)CCC(=O)OC(C)(C)C)C[C@@H](O)C[C@@H]1O (some centres not stated) | 1.77 |
